# Experimental data from ChEMBL document CHEMBL4706750, “Design and Catalyzed Activation of Mycophenolic Acid Prodrugs” (ACS Med Chem Lett, 2021).
# The source made the active and inactive calls. The rule behind the calls is not given here.
# Columns and labels:
# [1] = Toxicity in human hepatocytes assessed by dehydrogenase activity measured after 48 hrs by CCK-8 assay; assay type: cell-based, Hepatocyte
# How it was run: (§1)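 Cells cultured with compound for 48 h, then dehydrogenase activity read by colorimetric CCK-8 assay. EC50 derived from the concentration series. Cells were primary human hepatocytes or the MIN6 pancreatic β-cell line, as the line states.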
# [2] = target: Inosine-5'-monophosphate dehydrogenase 2 (Homo sapiens) (UniProt P12268); assay: Inhibition of IMPDH2 (unknown origin) assessed by conversion of NAD+ to NADH preincubated for 30 mins followed by addition of inosine-5'- monophosphate substrate and NAD at 10 uM measured by plate reader method
# How it was run: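 IMPDH2 enzyme exposed to test compounds, then stimulated with inosine-5′-monophosphate and NAD+. NADH formation followed by absorbance at 340 nm. Single test concentration of 10 μM.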
# [3] = Stability of compound in PBS at pH 7.4 and 37 degree C measured by HPLC method; assay type: physicochemical; settings: buffer
# How it was run: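 Compound incubated at 37 °C in PBS (pH 7.4, 5% DMSO) with no catalyst. Remaining compound followed over time.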
# [4] = Prodrug conversion in PBS buffer assessed as mycophenolic acid formation in presence of nitroreductase and NADH.; assay type: ADME
# How it was run: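 Prodrug incubated at 37 °C in PBS (pH 7.4, 5% DMSO) with nitroreductase conjugated to 30 μm amino-terminated polystyrene beads by reductive amination, plus NADH. Release of mycophenolic acid followed over time.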
# [5] = Toxicity in mouse MIN6 cells assessed by dehydrogenase activity measured after 48 hrs by CCK-8 assay; assay type: cell-based; how it was run: as §1
# Chain of Inosine-5'-monophosphate dehydrogenase 2 (Homo sapiens) (P12268 2-514 limits assumed): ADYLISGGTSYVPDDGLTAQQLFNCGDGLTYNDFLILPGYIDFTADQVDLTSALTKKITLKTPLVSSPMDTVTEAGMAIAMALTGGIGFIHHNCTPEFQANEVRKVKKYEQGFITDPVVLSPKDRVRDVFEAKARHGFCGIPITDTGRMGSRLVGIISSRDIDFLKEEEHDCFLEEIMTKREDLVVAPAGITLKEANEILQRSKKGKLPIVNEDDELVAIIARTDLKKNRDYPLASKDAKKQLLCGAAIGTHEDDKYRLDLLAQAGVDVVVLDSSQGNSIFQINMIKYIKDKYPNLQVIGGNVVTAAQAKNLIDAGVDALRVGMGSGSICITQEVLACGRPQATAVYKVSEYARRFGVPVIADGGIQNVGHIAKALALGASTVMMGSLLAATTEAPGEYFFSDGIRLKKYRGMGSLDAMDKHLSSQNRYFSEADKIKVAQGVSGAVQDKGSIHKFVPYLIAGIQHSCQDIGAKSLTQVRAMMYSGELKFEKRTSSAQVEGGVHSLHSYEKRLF
Compound,EC50 at 48 h [1] [µM],inhibition [2],Stabilty [3],Drug metabolism [4],EC50 at 48 h [5] [µM]
C#CCOC(=O)CC/C(C)=C/Cc1c(OC)c(C)c2c(c1OCC#C)C(=O)OC2,6.7,inactive,–,–,–
C#CCOc1c(C/C=C(\C)CCC(=O)O)c(OC)c(C)c2c1C(=O)OC2,20.1,inactive,Stable,–,–
COc1c(C)c2c(c(OCc3ccc([N+](=O)[O-])cc3)c1C/C=C(\C)CCC(=O)O)C(=O)OC2,14.4,inactive,Stable,Metabolite_Detected,24
COc1c(C)c2c(c(O)c1C/C=C(\C)CCC(=O)O)C(=O)OC2 [MYCOPHENOLIC ACID],5.9,Active,–,–,0.6
COc1c(C)c2c(c(OCc3ccc([N+](=O)[O-])cc3)c1C/C=C(\C)CCC(=O)OCc1ccc([N+](=O)[O-])cc1)C(=O)OC2,8.3,inactive,–,–,–
